test: Toxicity liver stage against HepG2, at 10uM; assay type: cell-based; parameters: test concentration 10 uM, cell line HepG2-A16-CD81EGFP; details: human, HepG2-A16-CD81EGFP cells; read-out: INHIBITION
In short: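 Uninfected HepG2-A16-CD81EGFP cells, 3 × 10^3 per well, 1536-well, plated on prespotted compound at 10 μM final, parasite-free screening media added to match infected plates; puromycin 10 μM positive, DMSO 0.5% negative; run in parallel with 48 h PbLuc assay at 37 °C, 5% CO2; viability by CellTiter-Glo luminescence, normalized to controls.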

SMILES	cytotoxicity at 10 µM [%]
CC(=O)NC[C@H]1COCc2nc3c(C)cccc3n21	8.65
c1ccc(-c2nnc([C@H]3CCN(C4CCC4)C3)o2)cc1	1.74
CCOC(=O)N1CCC(OC)c2ccccc2N(C)C(=O)C1 (stereo unspecified)	7.58
O=C(NCCc1ccccn1)C1(n2cnnn2)CCCCC1	0.801
Cn1ccc2ccc(C(=O)Nc3nc[nH]n3)cc21	-1.55
O=C(Cn1cnc2sccc2c1=O)NCCc1nnc2ccccn12	3.57
CCn1nc(C)c2nc(C)nc(NCCc3ccccc3)c21	25.2
O=C(COCC1CC1)N1CCCC1c1nc(-c2ccccc2F)c[nH]1 (stereo unspecified)	-0.025
Cc1[nH]ncc1CCCNC(=O)N1CCC(C(N)=O)CC1	-3.62
O=C(CCc1ccccn1)NC1CCN(c2cccc(Cl)c2)C1 (stereo unspecified)	17.1
O=C(Cc1cccc(O)c1)NC1CCN(c2cccc(Cl)c2)C1 (stereo unspecified)	17.1
Cc1nn(-c2ccc(F)cc2)c2[nH]nc(N)c12	13.6
COCCSCC(=O)NCc1ccnc(N(C)C)c1	9.88
COCc1cccc(C(=O)N2CCCN(C(=O)OCC(C)C)CC2)c1	-10
CC(C)c1nn(C)c(N(C)C)c1CNCc1ccnn1C	0.926
Cc1ccc(N2CCCC(N(C)Cc3ccccn3)C2)nn1 (stereo unspecified)	-4.01
CC(=O)NCCNC(=O)Nc1cccc(Cl)c1SC(F)F	-13.1
CCOC1CCN(C(=O)c2ccc(-n3ncc(C#N)c3N)cc2)CC1	-1.1
COc1ccc2c(c1)C(NCCc1ncc(C)s1)CCCO2 (stereo unspecified)	-3.86
Cc1cccn2cc(CNCc3cccc4c3OCCCO4)nc12	15.5
CC(C)CN1C(=O)CO[C@@H]2CNC[C@H]21	-110
COc1ccc([C@@H]2CN(c3cc(OC)ncn3)C[C@H]2N(C)C)cc1	6.98
N[C@@H](C(=O)N1CCN(c2ccccc2Cl)C(=O)C1)c1ccccc1	-0.823

SMILES	cytotoxicity at 10 µM [%]
CCC[C@H]1CN(Cc2ccc(N(C)C)nc2)C[C@@H]1NS(=O)(=O)CC	-11.9
Cc1ccc(CN2CCN(C3CCC3)CC2CCO)o1 (stereo unspecified)	-2.46
CC(=O)NC1CCN(c2nc(N)nc3c2CCCC3)C1 (stereo unspecified)	0.452
Cc1cc(C)c2[nH]c(=O)c(CN3CCCC4(C3)CN(C)C(=O)O4)cc2c1 (stereo unspecified)	-14.3
O=C(c1cn(CCN2CCCCC2)nn1)N1CCSCC1	2.34
COCC(Nc1ncnc2sc(C)c(C)c12)c1ccnn1C (stereo unspecified)	-4.53
O=C(O)c1cn(CC2CCCN(c3ccc4ccccc4n3)C2)nn1 (stereo unspecified)	-7.14
CCCS(=O)(=O)c1ncc(CN2CCC(CO)CC2)n1CC1CCCO1 (stereo unspecified)	7
CC(C)(C)N1CC(C(=O)N2CCN(CCn3cccc3)CC2)CC1=O (stereo unspecified)	18.7
Cc1ccc(-c2nc(CNC3CCc4ncnn4C3)co2)c(C)c1 (stereo unspecified)	-9.5
Cc1ccccc1CS(=O)(=O)CC(=O)NC1CCCCNC1=O (stereo unspecified)	-7.23
Cc1cc(C)c(OCC(=O)NS(=O)(=O)c2cccnc2)c(C)c1	-1.35
Cc1cc(NC(=O)NCC(C)O)n(C)n1 (stereo unspecified)	1.69
CC(C)c1nnc2n1CCN(CC(=O)N1CCc3ccccc3C1)C2	-5.92
Cc1cccc(OCCC(=O)N2CCN(S(=O)(=O)N(C)C)CC2)c1C	2.66
CCc1noc(C)c1C(=O)N1CCCC1c1c(C)nn(C)c1OC (stereo unspecified)	-12.1
CC(NC(=O)NCCCn1cccn1)c1ccc2c(c1)NC(=O)CO2 (stereo unspecified)	-5.07
CC(=O)N1Cc2ccnn2CC(C(=O)NCc2cccnc2)C1 (stereo unspecified)	-97
COCC1c2c(cnn2C)CCN1C(=O)c1cccn1C (stereo unspecified)	-94.1
O=C(c1ccccc1F)N1CCC2(CC1)CC(Oc1ccccn1)CO2 (stereo unspecified)	-113
Cc1noc([C@]23COC[C@H]2CN(C(=O)CN(C)C)C3)n1	-104
c1ccc(CN2C[C@H]3CC[C@@H](C2)N(Cc2nnc(C4CC4)o2)C3)cc1	-8.42
COc1cccc(CNCC2(COc3cccnc3)C[C@@H](O)[C@@H](O)C2)c1 (stereo partly specified)	-5.57

Reference: ChEMBL document CHEMBL4513216, “Probing the Open Global Health Chemical Diversity Library for Multistage-Active Starting Points for Next-Generation Antimalarials” (ACS Infect Dis, 2020)
